Measured values: ChEMBL document CHEMBL1141594, “Synthesis, radiosynthesis, and biological evaluation of new proteasome inhibitors in a tumor targeting approach” (J Med Chem, 2008)
Residues, ends and D or L forms follow the SMILES beside them. *: point of attachment. Cbz = O=C(OCc1ccccc1)*

Assays:
B16 = experiment: Growth inhibition of mouse B16 cells after 48 hrs; assay type: functional, cell-based; details: B16, 48 h
How it was run: (§1)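 DMEM with 10% fetal calf serum, monolayer culture. 5 × 10³ cells/well seeded and left 24 h at 37 °C, 5% CO₂, humidified. Exposed 48 h to increasing concentrations. Growth measured with Hoechst 33342 dye. IC₅₀ is the mean ± SD of three independent experiments, each in triplicate. Compounds tested as hydrochloride salts.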

[1] = Growth inhibition of human IPC227F cells after 48 hrs; assay type: functional; how it was run: as §1
[2] = Biodistribution in tumor of C57/BL6 mouse bearing B16 cells at 0.07 uM, iv after 15 mins; assay type: ADME, organism-based, C57Bl/6, Neoplasm; details: read-out: Drug uptake
How it was run: (§2)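 ¹²⁵I-labelled compound given to C57Bl/6J mice with subcutaneous B16 melanoma. Organs and tissues sampled at 15 min, 30 min, 1 h, 3 h and 6 h post-injection. Radioactivity expressed as % injected dose per unit organ mass. Feces and urine collected over 72 h for elimination.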

[3] = Biodistribution in tumor of C57/BL6 mouse bearing B16 cells assessed as remaining drug level at 0.07 uM, iv after 3 hrs; assay type: ADME, organism-based, C57Bl/6, Neoplasm; details: read-out: Drug uptake; how it was run: as §2
[4] = Biodistribution in liver of C57/BL6 mouse bearing B16 cells at 0.07 uM, iv; assay type: ADME, organism-based, C57Bl/6; details: read-out: Drug uptake; how it was run: as §2
[5] = Biodistribution in lung of C57/BL6 mouse bearing B16 cells at 0.07 uM, iv; assay type: ADME, organism-based, C57Bl/6; details: read-out: Drug uptake; how it was run: as §2
[6] = Biodistribution in kidney of C57/BL6 mouse bearing B16 cells at 0.07 uM, iv; assay type: ADME, organism-based, C57Bl/6; details: read-out: Drug uptake; how it was run: as §2
[7] = Ratio of biodistribution in tumor to blood in C57/BL6 mouse bearing mouse B16 cells; assay type: ADME, organism-based, C57Bl/6
Mus musculus = experiment: Drug metabolism in C57/BL6 mouse bearing B16 cells assessed as elimation in faeces and urine at 0.07 uM, iv after 72 hrs; assay type: ADME, organism-based, C57Bl/6; details: in vivo; how it was run: as §2
[8] = Biodistribution in tumor of C57/BL6 mouse bearing B16 cells assessed as remaining drug level at 0.07 uM, iv after 6 hrs; assay type: ADME, organism-based, C57Bl/6, Neoplasm; details: read-out: Drug uptake; how it was run: as §2

Work on CCN(CC)CCNC(=O)c1ccc(C(=O)N[C@@H](CC(C)C)C(=O)N[C@@H](CC(C)C)C(=O)N[C@H](C=O)CC(C)C)c(/N=N/N2CCCC2)c1 yielded an IC50 (B16) of 20 nM and an IC50 [1] of 180 nM.

CCN(CC)CCNC(=O)c1ccc(C(=O)N[C@@H](CC(C)C)C(=O)N[C@@H](CC(C)C)C(=O)N[C@H](C=O)CC(C)C)c(I)c1 showed an IC50 (B16) of 1790 nM and an IC50 [1] of 3580 nM.

For CCN(CC)CCNC(=O)c1ccc(C(=O)N[C@@H](CC(C)C)C(=O)N[C@@H](CC(C)C)C(=O)N[C@H](C=O)CC(C)C)c([125I])c1.Cl, the tissue uptake at 0.25 h, 0.07 µM [2] was 2.7 %ID/g, the tissue uptake at 3 h, 0.07 µM [3] was 1.2 %ID/g and the tissue uptake at 0.07 µM [4] was 8.9 %ID/g. For the same molecule, the tissue uptake at 0.07 µM [5] was 16.3 %ID/g, the tissue uptake at 0.07 µM [6] was 4.9 %ID/g and the Kp [7] was at least 1. For the same molecule, the Activity (Mus musculus) was 87% and the tissue uptake at 6 h, 0.07 µM [8] was 1.2 %ID/g.

With CCN(CC)CCNC(=O)c1ccc(C(=O)N[C@@H](CC(C)C)C(=O)N[C@@H](CC(C)C)C(=O)N[C@H](C=O)CC(C)C)cc1 the IC50 (B16) was 1300 nM, the IC50 [1] was 640 nM and the tissue uptake at 0.07 µM [4] was 5.95 %ID/g.

With CCN(CC)CCNC(=O)c1ccc(C(=O)N[C@@H](CC(C)C)C(=O)N[C@@H](CC(C)C)C(=O)N[C@H](C=O)CC(C)C)c(NNN2CCCC2)c1 the IC50 (B16) was 530 nM and the IC50 [1] was 1850 nM.

CC(C)C[C@@H](C=O)NC(=O)[C@H](CC(C)C)NC(=O)[C@H](CC(C)C)NC(=O)OCc1ccccc1 (Cbz-Leu-Leu-Leu-aldehyde) gave an IC50 (B16) of 42 nM and an IC50 [1] of 77 nM.
